pIC50: −log10 of the molar value.
Key:
[1] = tested on: Nucleic Acid; test: Binding affinity to pUC18 DNA assessed as DNA alkylating activity after 5 hrs by thermal cleavage assay; format: nucleic-acid assay; details: Escherichia coli
Method in brief: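 PCR probe from the 749–956 region of pUC18. DNA precipitated and lyophilised, then heated at 90 °C for 30 min in sodium citrate buffer (pH 7.2) to cleave at alkylated adenines. Fragments resolved by electrophoresis.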

[2] = tested on: L1210; test: Cytotoxicity against mouse L1210 cells after 3 days by MTT assay; format: functional, cell-based; details: L1210, 72 h
Method in brief: (§1)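 Murine tumour cells under continuous drug exposure for 3 days. Growth inhibition measured by MTT assay. IC50 is the concentration inhibiting growth by 50%.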

[3] = Cytotoxicity against mouse B16F0 cells after 3 days by MTT assay; format: functional, cell-based; details: B16F0, 72 h; method in brief: as §1
[4] = tested on: Leishmania donovani; test: Antimicrobial activity against promastigotes of Leishmania donovani assessed as inhibition of cell proliferation after 72 hrs by alamar blue assay; format: functional, organism-based
Method in brief: (§2)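 Promastigotes at 5 × 10^4 cells/well in DME-L medium with 10% heat-inactivated FBS, hemin, xanthine and penicillin-streptomycin. Exposed to 0.03 nM to 64 µM compound for 72 h at 26 °C. Alamar blue added, incubated 15 h, dye reduction read by fluorescence ex 530/em 590 nm.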

[5] = tested on: Trypanosoma brucei; test: Antimicrobial activity against procyclic form of Trypanosoma brucei 427 assessed as inhibition of cell proliferation after 72 hrs by alamar blue assay; format: functional, organism-based; details: Trypanosoma brucei, 427, 72 h
Method in brief: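 T. brucei 427 procyclic forms grown in SDM 79 medium with 0.03 nM to 64 µM compound for 72 h at 26 °C. Proliferation read by Alamar blue reduction after a further 15 h, fluorescence ex 530/em 590 nm.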

[6] = tested on: Plasmodium falciparum; test: Antimicrobial activity against Plasmodium falciparum infected in human erythrocytes assessed as growth inhibition; format: functional, organism-based
Method in brief: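 P. falciparum grown in human erythrocytes at 3–5% hematocrit in complete medium. In vitro growth assay at six concentrations, in triplicate, in three independent experiments.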

[7] = tested on: Leishmania mexicana; test: Antimicrobial activity against promastigotes of Leishmania mexicana assessed as inhibition of cell proliferation after 72 hrs by alamar blue assay; format: functional, organism-based; method in brief: as §2

Compound | Activity [1] | pIC50 [2] | pIC50 [3] | pIC50 [4] | pIC50 [5] | pIC50 [6] | pIC50 [7]
COc1cc2cc(C(=O)Nc3cc(N)c4ccccc4c3CCCl)[nH]c2c(OC)c1OC [CENTANAMYCIN] | Dose-dependent effect | 7.26 | 7.57 | 7.89 | 8.72 | 8.74 | 5.99
COc1cc2cc(C(=O)N3CC(CCl)c4c3cc(O)c3ccccc43)[nH]c2c(OC)c1OC (stereo not drawn) | – | – | 7.11 | – | – | – | –
